Compound activity deposited in PubChem by Broad Institute.
The entries come from a sample that favours hits as a whole.
GASC1 inh: blocks human GASC-1 (KDM4C) demethylase activity; 96,000 compounds, 0.15% hits; inhibition, % at 12.5 µM; Q9H3R0; GST-KDM4C 2-372, H3K9me3 peptide, LANCE TR-FRET;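 active = mean replicate inhibition above about 25%, with at least 55% of replicates also reaching it, limit read from the data, passing the limit was not always enough; inconclusive = only one of those two conditions met; inactive = neither condition met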
Target sequence (Q9H3R0 2-372 limits assumed): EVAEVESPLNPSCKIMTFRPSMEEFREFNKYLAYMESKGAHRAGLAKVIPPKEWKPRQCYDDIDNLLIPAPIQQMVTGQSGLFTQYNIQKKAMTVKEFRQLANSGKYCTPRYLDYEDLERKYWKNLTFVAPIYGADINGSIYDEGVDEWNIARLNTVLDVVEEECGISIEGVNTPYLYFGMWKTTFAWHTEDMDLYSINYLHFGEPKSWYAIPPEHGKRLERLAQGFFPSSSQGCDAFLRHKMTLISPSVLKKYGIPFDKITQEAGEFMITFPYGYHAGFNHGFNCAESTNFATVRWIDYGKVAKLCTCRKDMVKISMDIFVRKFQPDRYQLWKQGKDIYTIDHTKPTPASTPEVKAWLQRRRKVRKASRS
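Compound: one test concentration per compound; Material: GST-GASC-1 enzyme fragment 2-372; Amount: GASC-1 enzyme at 10 nM final in reaction; Also added: H3K9me3 peptide substrate, Fe(II), 2-oxoglutarate; Technique: LANCE TR-FRET; Times: 30 min demethylation and 1 h detection at room temperature.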
IDH1 R132H inh: blocks human IDH1 R132H reductase activity; O75874; diaphorase/resazurin fluorescence, 60 min; inhibition, % at 10 µM; 70,000 compounds, 0.18% hits; in the data active = inhibition above about 34%; inconclusive = no clear call, values can overlap the other calls; inactive = below about 11%
T cruzi growth-1: T. cruzi proliferation inhibition; T. cruzi beta-gal in NIH3T3, GalScreen luminescence, 90 h; inhibition, % at 8.34 µM; 77,000 compounds, 5.9% hits; AID 624255;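 active = mean inhibition above about 93%, with at least 55% of replicates each passing it, limit read from the data, passing the limit was not always enough; inconclusive = only one of those two conditions holds; inactive = neither condition holds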
T cruzi growth-2: Trypanosoma cruzi proliferation inhibition. shares compounds with T cruzi growth-1. inhibition, % at 8.35 µM. T. cruzi beta-gal in NIH3T3, GalScreen luminescence, 90 h. AID 651739. 5,600 compounds, 72% hits;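 active = mean replicate inhibition above about 95% and at least 55% of replicates individually reaching it, limit read from the data; inconclusive = only one of the two criteria is met; inactive = neither criterion is met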
T cruzi growth-3: Trypanosoma cruzi proliferation inhibition. shares compounds with T cruzi growth-1. T. cruzi beta-gal in NIH3T3, GalScreen luminescence, 90 h. inhibition, % at 2.09 µM. 5,600 compounds, 21% hits;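 active = mean inhibition above about 95%, with at least 55% of replicates also reaching it, limit read from the data; inconclusive = meets just one of the two conditions; inactive = meets neither condition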
NIH3T3 tox: kills mouse NIH/3T3 fibroblasts; shares compounds with T cruzi growth-1; NIH/3T3 viability, CellTiter-Glo ATP luminescence, 90 h; cytotoxicity (signal decrease), % at 8.35 µM; 5,600 compounds, 14% hits;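 active = mean signal decrease across replicates above about 35% based on untreated-well scatter, with enough replicates individually passing, limit read from the data; inconclusive = no rule stated though some were filed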
NIH3T3 tox 2: cytotoxicity in mouse NIH/3T3 fibroblasts; NIH/3T3 viability, CellTiter-Glo ATP luminescence, 90 h; inhibition, % at 24.9 µM; 5,600 compounds, 56% hits; shares compounds with T cruzi growth-1;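 active = mean loss of cell viability signal at or above a set limit, and enough replicates individually reaching it; inconclusive = meets only the mean limit or only the replicate share; inactive = meets neither condition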
Hits are given with their value.

Results for CCCNC(=O)N1[C@H](C#N)[C@H](c2ccc(-c3cccc(OC)c3)cc2)[C@@H]1CO ?
T cruzi growth-1: 99; T cruzi growth-2: inactive; T cruzi growth-3: 112; NIH3T3 tox: inactive; NIH3T3 tox 2: 40

How did Cc1ccc(N(CC(=O)Nc2cccc3ccccc23)S(C)(=O)=O)cc1Cl do in these assays?
IDH1 R132H inh: inactive

How did CCCN(C)C[C@@H]1Oc2cc(C#Cc3ccccc3OC)ccc2S(=O)(=O)N([C@H](C)CO)C[C@@H]1C do in these assays?
GASC1 inh: inactive; IDH1 R132H inh: inactive; T cruzi growth-1: 97; T cruzi growth-2: 108; T cruzi growth-3: inactive; NIH3T3 tox: inactive; NIH3T3 tox 2: 107

What do the screens show for `CCCN(C)C[C@@H]1Oc2cc(C#Cc3ccccc3OC)ccc2S(=O)(=O)N([C@@H](C)CO)C[C@@H]1C`?
GASC1 inh: inactive; IDH1 R132H inh: inactive; T cruzi growth-1: inactive

Results for COc1ccc(CN(C)C[C@@H]2Oc3c(NC(=O)c4ccncc4)cccc3C(=O)N([C@@H](C)CO)C[C@H]2C)cc1 ?
GASC1 inh: inactive; IDH1 R132H inh: inactive; T cruzi growth-1: 105; T cruzi growth-2: inactive; T cruzi growth-3: inactive; NIH3T3 tox: inactive; NIH3T3 tox 2: 26

How did COc1ccccc1CNC(=O)C[C@@H]1C[C@@H]2c3cc(NC(=O)CC4CC4)ccc3O[C@@H]2[C@@H](CO)O1 do in these assays?
GASC1 inh: inactive; IDH1 R132H inh: inactive; T cruzi growth-1: inactive

What do the screens show for `C[C@H](CO)N1C[C@H](C)[C@H](CN(C)Cc2cccnc2)Oc2cc(/C=C/c3ccccc3)ccc2S1(=O)=O`?
GASC1 inh: inactive; IDH1 R132H inh: inactive; T cruzi growth-1: 106.7; T cruzi growth-2: 100.4; T cruzi growth-3: 96.7; NIH3T3 tox: inconclusive; NIH3T3 tox 2: 31.3

Results for Cc1ccc(N(CC(N)=O)S(=O)(=O)c2ccc(Cl)cc2)cc1C ?
IDH1 R132H inh: inactive

Results for C[C@@H]1CCCCO[C@H](CN(C)S(=O)(=O)c2ccc(F)cc2)[C@H](C)CN([C@H](C)CO)C(=O)c2cc(NC(=O)Nc3cccc4ccccc34)ccc2O1 ?
GASC1 inh: inactive; T cruzi growth-1: 101.2; T cruzi growth-2: 104.0; T cruzi growth-3: 107.6; NIH3T3 tox: inactive; NIH3T3 tox 2: inactive

How did O=C(CSc1nnc(-c2ccccc2)n1-c1ccccc1)Nc1ccc(Br)c(Cl)c1 do in these assays?
IDH1 R132H inh: inactive

What do the screens show for `COc1ccc(-n2c(SCC(=O)Nc3ccc(C)c(C)c3)nnc2-c2ccccc2)cc1`?
IDH1 R132H inh: inactive

How did CCc1ccc(OCC(=O)Nc2cc(OC)ccc2OC)c(Br)c1 do in these assays?
IDH1 R132H inh: inactive

How did C[C@@H]1CCCCO[C@@H](CN(C)C(=O)C2CCCCC2)[C@H](C)CN([C@@H](C)CO)C(=O)c2cc(NS(=O)(=O)c3ccc(Cl)cc3)ccc2O1 do in these assays?
GASC1 inh: inactive; T cruzi growth-1: inconclusive; T cruzi growth-2: 109; T cruzi growth-3: inactive; NIH3T3 tox: inactive; NIH3T3 tox 2: 34

How did COc1c(O)c(C(=O)CCc2ccccc2)c(OC)c(OC)c1OC do in these assays?
IDH1 R132H inh: inactive

How did C[C@@H]1CCCCO[C@H](CN(C)C(=O)NC2CCCCC2)[C@@H](C)CN([C@H](C)CO)C(=O)c2cc(NS(=O)(=O)c3ccccc3)ccc2O1 do in these assays?
GASC1 inh: inactive; T cruzi growth-1: inactive

What do the screens show for `CCC(=O)N(C)C[C@H]1Oc2cc(C#CC3CCCCC3)ccc2S(=O)(=O)N([C@H](C)CO)C[C@@H]1C`?
GASC1 inh: inactive; T cruzi growth-1: 108; T cruzi growth-2: 102; T cruzi growth-3: inactive; NIH3T3 tox: inactive; NIH3T3 tox 2: 83

Results for CCc1ccccc1NC(=O)CN(C)S(=O)(=O)c1c(C)cc(C)cc1C ?
IDH1 R132H inh: inactive

Results for CC(NC(=O)c1ccc(Cl)cc1)C(=O)NC(C)(C)CO (stereo unspecified) ?
IDH1 R132H inh: inactive

How did Cc1c(CO)c2ccccc2n1Cc1ccccc1C#N do in these assays?
IDH1 R132H inh: inactive

Results for C[C@H](CO)N1C[C@H](C)[C@H](CN(C)C(=O)Nc2cc(F)ccc2F)Oc2cc(-c3cccc(C#N)c3)ccc2S1(=O)=O ?
GASC1 inh: inactive; IDH1 R132H inh: inactive

What do the screens show for `CS(=O)(=O)N(CC(=O)Nc1c(F)cccc1F)c1ccc(I)cc1`?
IDH1 R132H inh: inactive

How did COc1ccc(OC)c(NC(=O)c2c(NC(=O)c3ccccc3)sc3c2CCC(C)C3)c1 (stereo unspecified) do in these assays?
IDH1 R132H inh: inactive

How did Cc1ccc(S(=O)(=O)NCCC(=O)Oc2ccc3c(=O)c(-c4ccc(F)cc4)coc3c2)cc1 do in these assays?
IDH1 R132H inh: inactive

Results for CN(C)C(=O)c1ccc(-c2ccc([C@@H]3[C@H](CO)N4CCCCN(C(=O)C5CC5)C[C@@H]34)cc2)cc1 ?
GASC1 inh: inactive; T cruzi growth-1: inactive

What do the screens show for `C[C@@H]1CN([C@H](C)CO)C(=O)c2cc(NC(=O)Nc3cccc4ccccc34)ccc2O[C@@H](C)CCCCO[C@@H]1CN(C)S(=O)(=O)c1ccc(Cl)cc1`?
GASC1 inh: inactive; T cruzi growth-1: inactive

What do the screens show for `O=C(Nc1ccccc1[N+](=O)[O-])C1(c2ccccc2)CCN(S(=O)(=O)c2ccccc2)CC1`?
IDH1 R132H inh: inactive

Results for C[C@H]1CN([C@@H](C)CO)S(=O)(=O)c2ccc(-c3cccc(F)c3)cc2O[C@@H]1CN(C)C(=O)Nc1cc(F)ccc1F ?
GASC1 inh: inactive; IDH1 R132H inh: inactive; T cruzi growth-1: 112; T cruzi growth-2: 106; T cruzi growth-3: inactive; NIH3T3 tox: 43; NIH3T3 tox 2: 86

What do the screens show for `COc1ccc(NC(=O)Nc2ccc3c(c2)C(=O)N([C@H](C)CO)C[C@H](C)[C@@H](CN(C)Cc2ccc(Cl)c(Cl)c2)OCCCC[C@@H](C)O3)cc1`?
IDH1 R132H inh: inactive; T cruzi growth-1: 122; T cruzi growth-2: 113; T cruzi growth-3: 100; NIH3T3 tox: inactive; NIH3T3 tox 2: inactive
